Most compounds without a hit are left out; they make up all but 2.1% or so of the library.
CDK5 inh: blocks human CDK5/p35 kinase activity; Q00535+Q15078; Recombinant CDK5/p35, ADP-Glo luminescence, 60 min; inhibition, % at 10 µM; 0.01% of 330,000 active; AID 488839;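 active means highest replicate inhibition of at least 50% and at least 75% of replicates reaching 50%; inconclusive means only one of the two criteria met; inactive means both criteria failed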
SR-BI HDL uptake: mouse SR-BI HDL lipid transfer inhibition | inhibition, % at 12.5 µM | 0.96% of 320,000 active | ldlA[mSR-BI] CHO cells, DiI-HDL uptake fluorescence, 3 h;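 active means mean replicate inhibition of at least 70% and a set share of replicates each scoring 70 or more; inconclusive means meets just one of the two criteria; inactive means fails both criteria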
Target sequence (Q61009 whole entry, looked up): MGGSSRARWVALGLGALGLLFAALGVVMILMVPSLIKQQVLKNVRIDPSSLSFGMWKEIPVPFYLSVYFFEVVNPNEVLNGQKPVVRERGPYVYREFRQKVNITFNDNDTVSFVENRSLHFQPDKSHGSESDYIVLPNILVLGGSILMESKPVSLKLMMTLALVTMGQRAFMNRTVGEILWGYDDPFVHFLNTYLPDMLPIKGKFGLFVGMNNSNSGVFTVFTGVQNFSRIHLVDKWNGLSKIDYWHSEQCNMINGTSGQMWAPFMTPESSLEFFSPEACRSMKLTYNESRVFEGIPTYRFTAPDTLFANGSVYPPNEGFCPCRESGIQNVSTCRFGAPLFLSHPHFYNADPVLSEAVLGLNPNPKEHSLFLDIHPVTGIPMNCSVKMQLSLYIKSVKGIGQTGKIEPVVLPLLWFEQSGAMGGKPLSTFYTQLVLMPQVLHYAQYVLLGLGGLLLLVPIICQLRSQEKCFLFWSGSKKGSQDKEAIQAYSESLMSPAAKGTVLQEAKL
PKA-R2B activ: PKA-R2B complex activation. P22694+P31323. PKA-R2B holoenzyme dissociation, Cy5-IP20 fluorescence polarization; R2B truncated from residue 108, S112A mutant; 0% DMSO only, 100% 113 µM cGMP. activation, % at 11.4 µM. 0.079% of 340,000 active. AID 504700;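 active means activation above a cutoff set at the mean over all compounds plus 3 SD, cut at about 18% in these data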;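 further: higher means more holoenzyme dissociation and a rise in polarization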
SR-BI DiI-HDL act: SR-BI HDL lipid transfer activation; CHO ldlA[mSR-BI] cells, DiI-HDL uptake fluorescence, 3 h; 100 = double the neutral-control signal; activation, % at 12.5 µM; 0.096% of 320,000 active;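 active means mean replicate activation of at least 60% and every replicate at or above 60%; inconclusive means mean or all-replicate condition met, but not both; inactive means mean below 60% and not all replicates reaching 60%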
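System: LDL receptor-deficient CHO ldlA cells overexpressing murine SR-BI | Timing: 3 h uptake period with compound, 37 °C | Medium: HEPES-buffered (25 mM, pH 7.4) F12 plus 0.5% BSA | Dosing: Single-point compound dose | Signal: Bottom-read fluorescence, 550/595 nm | Read-out: Retained DiI signal reflecting DiI-HDL uptake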
PKA-R1A activ: activates the PKA-R1A holoenzyme complex. P00514+P68181. PKA-R1A dissociation, Cy5-IP20 fluorescence polarization; scaled: DMSO 0%, 113 µM cGMP 100%. activation, % at 11.4 µM. 0.083% of 340,000 active. AID 504707;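 active means percent activation above the mean of all tested compounds plus 3 SD, cut at about 19% in these data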;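 further: higher means more PKAc released from R1A so a rise in polarization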
dFosB activator: activators of mouse delta FosB homodimer | purified delta FosB, TAMRA-CDK5 oligo fluorescence polarization; percent of positive-control signal above neutral wells | P13346 | AID 493131 | 0.99% of 340,000 active | activation, % at 25 µM;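 active means mean activation above about 17%, with every replicate also reaching it, limit read from the data, passing the limit was not always enough; inconclusive means only one of the two conditions met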
Each line names hits and unclear results; the compound was inactive in the other large screens.

COc1ccccc1C(=O)NNC(=S)NC(=O)c1cccs1	none
NC(=O)c1c(NC(=O)c2ccc(N3C(=O)CCC3=O)cc2)sc2c1CCCC2	SR-BI HDL uptake 75.4
CCN=C1S/C(=C\c2cc(Cl)c(OC)c(OC)c2)C(=O)N1CC	SR-BI HDL uptake 77
CCNC(=O)c1ccc(NS(=O)(=O)c2ccc3[nH]c(=O)[nH]c3c2)cc1	none
Cc1cccc(OCC(=O)NCC(=O)N/N=C/c2ccc(O)cc2O)c1	dFosB activator 17.3 (no result: SR-BI HDL uptake, SR-BI DiI-HDL act)
CCOC(=O)C1=C(COC(=O)/C=C/c2cccc(OC)c2)NC(=O)NC1C (stereo not drawn)	none
O=C(COC(=O)C1CCCCC1)Nc1cccc(Br)c1	SR-BI DiI-HDL act 63
O=C(COC(=O)c1cc[n+]([O-])cc1)Nc1ccc(F)c([N+](=O)[O-])c1	none
CC1CCCCC1NCC(=O)NCc1ccc(F)cc1 (stereo not drawn)	none
COc1ccc2c(c1)CCc1sc(NC(=O)c3ccco3)nc1-2	none
O=C(NN=C1CCCCC1)c1ccccc1-n1cccc1	none
COc1ccc(CC(=O)OCC(=O)Nc2cc(Cl)ccc2C)cc1	none
O=C(Nc1nc2ccc(Cl)cc2s1)c1ccc(N2CCCCC2)c([N+](=O)[O-])c1	SR-BI HDL uptake 79.3, dFosB activator inconclusive
Oc1ccc(/C=N/Nc2ccnc3cc(Cl)ccc23)cc1O	dFosB activator 108.6
COc1ccc(C(=O)Nc2ccc(Nc3ccccc3)cc2)cc1OC	SR-BI HDL uptake 79.1
COc1cc(-c2noc(C)c2/C=C/c2ccc(C(=O)O)cc2)cc(OC)c1OC	none
O=C(NCC1CCCO1)c1ccc(NC(=O)c2ccc([N+](=O)[O-])cc2)cc1 (stereo not drawn)	none
COc1ccc(Br)cc1C(=O)Nc1cccc(C)c1	SR-BI HDL uptake 75
CN(C)c1nc(N2CCN(c3ccccc3)CC2)c(C#N)c(=O)o1	none
Cc1ccc(C(=O)Nc2ccc(N3CCN(C(=O)c4ccco4)CC3)cc2)c(Cl)c1	SR-BI HDL uptake 85
CC1=CC(=C(C#N)c2nc3ccccc3s2)C=C(C)N1CC1CCCO1 (stereo not drawn)	SR-BI HDL uptake 88
CCOC(=O)N1CCC(N2C(=O)c3ccc(C(=O)NCCOC)cc3C2=O)CC1	none
Clc1ccc(/C=N/c2c(-c3ccc(Cl)cc3)nc3n2CCS3)cc1	SR-BI HDL uptake 89
CCn1c(C(=O)NCc2cccnc2)cc2sc(Cl)cc21	SR-BI DiI-HDL act 418.3
Cc1ccc(C(=O)N2CCc3ccccc32)cc1C	none
Nc1nc(CSC(=S)N2CCCCC2)nc(Nc2ccccc2)n1	none
Cc1ncc(CO)c(/C=N/NC(=O)c2cc(Br)ccc2O)c1O	SR-BI HDL uptake 116
Cn1c(=O)n(C)c2cc(NC(=O)CSc3nc4ccccc4c(=O)[nH]3)ccc21	none (no result: SR-BI HDL uptake, SR-BI DiI-HDL act)
Cc1ccc(NC(=O)c2cc3ccccc3oc2=N)cc1	none
COc1ccccc1C(=O)Nc1cc2cc(Br)ccc2oc1=O	SR-BI HDL uptake 100
CCCC(C(=O)NCCC(C)C)N(Cc1ccccc1)C(=O)c1snc(C(N)=O)c1N (stereo not drawn)	none
COc1cccc(OCCNC(=O)c2cc([N+](=O)[O-])cc([N+](=O)[O-])c2)c1	none
O=C(Nc1ccc(Cl)c(Cl)c1)Nc1ccccc1O	SR-BI HDL uptake 77.9
CN(C)C1=C(Cl)C(=O)N(c2ccc(Cl)c(Cl)c2)C1=O	dFosB activator 24 (no result: SR-BI HDL uptake, SR-BI DiI-HDL act)
COc1ccc(C(=O)NCC(=O)OCc2c(Cl)cccc2Cl)cc1OC	none
Cn1c(CCCOc2ccc(Cl)cc2Cl)nnc1SCC(=O)Nc1cccc(F)c1	none
Cc1ccc2[nH]c(CNC(=O)C3CCCCC3)cc2c1	none
COc1ccccc1C(=O)NNC(=O)c1ccc2ccccc2c1O	none (no result: CDK5 inh, SR-BI HDL uptake, SR-BI DiI-HDL act, dFosB activator)
Oc1ccc(/C=N/Nc2ccnc3cc(Cl)ccc23)c(O)c1O	dFosB activator 19.3

High-throughput results as filed in PubChem BioAssay.
